# Experimental data as given in the M2OR odorant receptor database.
# Legend:
# UniProt Q8VGX8 = target: T1, UniProt Q8VGX8; conditions: stereoisomer not certain
# T1 sequence (whole entry): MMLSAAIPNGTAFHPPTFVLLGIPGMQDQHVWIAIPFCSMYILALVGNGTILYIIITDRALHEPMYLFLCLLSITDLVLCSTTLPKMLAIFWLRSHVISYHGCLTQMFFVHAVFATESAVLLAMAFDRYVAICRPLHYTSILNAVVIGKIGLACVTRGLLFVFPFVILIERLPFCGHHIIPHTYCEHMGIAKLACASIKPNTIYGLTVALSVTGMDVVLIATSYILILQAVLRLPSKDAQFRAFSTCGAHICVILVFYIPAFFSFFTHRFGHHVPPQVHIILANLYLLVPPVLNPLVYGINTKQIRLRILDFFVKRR
# In short: (§1)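 Whether a receptor–molecule pair is responsive (active) rests on the original authors' judgment that its measured signal was statistically different from baseline. Pairs without that judgment are non-responsive (inactive). Sources used varied assay methods, commonly transient luciferase assays in mammalian cell lines.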
# UniProt Q8VH18 = conditions: stereoisomer not certain
# In short: as §1
# 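Further: active if original authors judged signal statistically different from baseline.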
# Sequence of UniProt Q8VH18 (Q8VH18 as listed by the source): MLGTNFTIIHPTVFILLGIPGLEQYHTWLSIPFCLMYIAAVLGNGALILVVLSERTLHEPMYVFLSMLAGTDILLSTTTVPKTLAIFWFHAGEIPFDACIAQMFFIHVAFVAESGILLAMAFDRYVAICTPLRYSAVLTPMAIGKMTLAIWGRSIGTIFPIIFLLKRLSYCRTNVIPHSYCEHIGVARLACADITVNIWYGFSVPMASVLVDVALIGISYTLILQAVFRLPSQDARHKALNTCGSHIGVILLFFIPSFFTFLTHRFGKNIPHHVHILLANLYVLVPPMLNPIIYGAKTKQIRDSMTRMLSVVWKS
compound,measurement,setting,value
O=C(O)CCCCCCCBr,odorant receptor agonist call,UniProt Q8VGX8,active
same,odorant receptor agonist call,UniProt Q8VH18,active
